Results pooled from the literature.
Each line is one published result; the experiments were not run side by side.
Cell line: MV4-11
Observed: cell growth or viability

| SMILES | test | setting | measurement | value |
| --- | --- | --- | --- | --- |
| CCNc1ccnc(Nc2cccc(-c3cccnc3)c2)n1 | ATP luminescence | 72 h | EC50 | 0.035 µM |
| COc1cc2nccc(Oc3ccc(NC(=O)C4(C(=O)Nc5ccc(F)cc5)CC4)cc3)c2cc1OC | trypan blue | 72 h | IC50 | 0.012 µM |
| CC(C)Nc1ccnc(Nc2ccc(C(N)=O)cc2)n1 | ATP luminescence | 72 h | EC50 | 2.53 µM |
| CC(C)[C@H](N)C(=O)N1CCC[C@H]1B(O)O | ATP luminescence | 48 h | IC50 | 0.078 µM |
| COC(=O)[C@H](C)Nc1ccnc(Nc2cccc(-c3cccnc3)c2)n1 | ATP luminescence | 72 h | EC50 | > 8 µM |
| COc1ccc(-c2c(-c3ccc(C#N)c(F)c3)nc(N3CCC(N)CC3)n(C)c2=O)cc1F | resazurin | 96 h | EC50 | 0.0029 µM |
| Nc1nc(Nc2ccc3c(c2)CC[C@@H](N2CCCC2)CC3)nn1-c1cc2c(nn1)-c1ccccc1CCC2 | trypan blue | 72 h | IC50 | 0.247 µM |
| COc1cc(-c2ncn(/C=C\C(=O)OC(C)C)n2)cc(C(F)(F)F)c1 |  | 72 h | IC50 | 0.028 µM |
| O=C(NC1CCC1)c1ccc2nc(-c3cccc(NS(=O)(=O)NCCN4CCCCC4)c3)cn2c1 | ATP luminescence | 72 h | IC50 | 4.2 µM |
| CC(C)C[C@H](NC(=O)[C@H](Cc1ccccc1)NC(=O)c1cnccn1)B(O)O | ATP luminescence |  | IC50 | 0.0039 µM |
| NNCCc1ccccc1 | resazurin | 96 h | EC50 | > 2 µM |
| N[C@@H](CC(=O)N1CCN(C(c2ccc(F)cc2)c2ccc(F)cc2)CC1)C(=O)N1Cc2ccccc2C1 | ATP luminescence | 24 h | IC50 | 1.48 µM |
| c1cc(Nc2nccc(NC3CCCCC3)n2)cc(-c2cnccn2)c1 | ATP luminescence | 72 h | EC50 | 0.053 µM |
| C/C(=N\NC(=O)c1cccc(S(=O)(=O)N2CCN(C)CC2)c1)c1cc(Cl)ccc1O | resazurin | 96 h | EC50 | 0.886 µM |
| Cc1cc2c(cc1N1C(=O)c3cccc4c(CCCO)ccc(c34)C1=O)n(C)c(=O)n2C (racemic) | resazurin |  | GI50 | 2.63 µM |
